Assay results pooled from the literature.
Lines come from different studies, so protocols differ.
Target: Serine/threonine-protein kinase TAO2 (TAOK2, Homo sapiens, UniProt Q9UL54)
One construct used (Q9UL54 1-1235): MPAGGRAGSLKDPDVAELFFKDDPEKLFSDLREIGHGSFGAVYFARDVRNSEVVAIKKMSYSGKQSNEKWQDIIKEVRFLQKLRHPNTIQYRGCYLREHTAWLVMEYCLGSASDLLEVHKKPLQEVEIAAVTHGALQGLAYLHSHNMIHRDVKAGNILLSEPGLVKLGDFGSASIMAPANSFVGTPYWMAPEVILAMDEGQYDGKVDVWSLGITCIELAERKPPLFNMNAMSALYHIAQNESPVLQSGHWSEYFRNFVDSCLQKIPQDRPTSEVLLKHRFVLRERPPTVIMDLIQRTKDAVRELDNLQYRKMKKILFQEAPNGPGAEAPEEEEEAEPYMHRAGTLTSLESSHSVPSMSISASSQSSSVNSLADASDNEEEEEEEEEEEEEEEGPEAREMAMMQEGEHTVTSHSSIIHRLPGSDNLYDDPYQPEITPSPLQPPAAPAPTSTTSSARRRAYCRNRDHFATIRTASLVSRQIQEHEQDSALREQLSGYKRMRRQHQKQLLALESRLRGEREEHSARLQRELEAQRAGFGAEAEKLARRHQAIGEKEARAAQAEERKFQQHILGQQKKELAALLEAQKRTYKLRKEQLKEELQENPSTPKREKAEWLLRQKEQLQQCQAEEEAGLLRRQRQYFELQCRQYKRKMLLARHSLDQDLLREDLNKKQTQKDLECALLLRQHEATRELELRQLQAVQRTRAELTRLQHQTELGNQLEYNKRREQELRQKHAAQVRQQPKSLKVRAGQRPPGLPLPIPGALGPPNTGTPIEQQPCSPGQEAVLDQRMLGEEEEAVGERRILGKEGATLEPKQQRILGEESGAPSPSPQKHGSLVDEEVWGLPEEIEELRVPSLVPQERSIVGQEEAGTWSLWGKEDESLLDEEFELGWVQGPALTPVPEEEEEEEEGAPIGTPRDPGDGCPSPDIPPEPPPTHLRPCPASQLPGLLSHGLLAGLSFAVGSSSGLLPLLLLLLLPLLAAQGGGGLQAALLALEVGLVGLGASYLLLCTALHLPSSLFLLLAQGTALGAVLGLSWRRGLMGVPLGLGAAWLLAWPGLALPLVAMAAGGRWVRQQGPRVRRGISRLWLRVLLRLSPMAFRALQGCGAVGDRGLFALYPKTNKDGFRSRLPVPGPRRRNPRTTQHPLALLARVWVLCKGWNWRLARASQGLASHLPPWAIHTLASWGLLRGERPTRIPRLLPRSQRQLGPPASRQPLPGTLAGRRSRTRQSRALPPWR

| Structure (SMILES) | assay | conditions | endpoint | value |
| --- | --- | --- | --- | --- |
| COc1cc(-c2cc(-c3ccc(N4CCNCC4)cc3)cnc2C)cc(OC)c1OC | enzyme activity, inhibitor | 1 µM | inhibition | 2% |
| CN(C)c1ncnc(-c2ccc3nc(Nc4cc(CN5CCN(C(=O)CC(F)(F)F)CC5)ccn4)[nH]c3c2)c1Cl | cell-free assay, competition with immobilised ligand | 1 µM | remaining binding | 80% |
| CCN(CC)CCNC(=O)c1c(C)[nH]c(/C=C2\C(=O)Nc3ccc(F)cc32)c1C | enzyme activity, inhibitor | 10 µM | inhibition | 29% |
| O=C1CCc2cc(Nc3cc(OC4CCOCC4)c([N+](=O)[O-])cc3Cl)ccc2N1 | cell-free assay, competition with immobilised ligand | 1 µM | remaining binding | 82% |
| O=[N+]([O-])c1cccc2[nH]c(CNc3nc(N4CCOCC4)nc4c3ncn4-c3ccsc3)nc12 | binding, competition with immobilised ligand | 10 µM | binding vs control | 84% |
| Cc1cnc(NC2CCOCC2)nc1-n1cnc(C(=O)NC(CN)c2cc(F)cc(Cl)c2)c1 (centres unmarked) | enzyme activity, inhibitor, radiometric | 1 µM | remaining activity | 88% |
| CCCCNc1ncc2c(-c3ccc(F)cc3)nn(C[C@H]3CC[C@H](N)CC3)c2n1 | target engagement in cells, inhibitor, chemoproteomics | 20 mM | inhibition | 24.3% |
| COc1cccc(CNC(=O)c2nc3scc(COCc4ccc(C(=O)O)cc4)c3c(=O)[nH]2)c1 | cell-free assay, competition with immobilised ligand | 1 µM | remaining binding | 59.8% |
| CC(C)(C)c1nc(-c2cccc(NS(=O)(=O)c3c(F)cccc3F)c2F)c(-c2ccnc(N)n2)s1 | enzyme activity, inhibitor, radiometric | 1 µM | remaining activity | 35% |
| CCN(CC)c1ccc(C2=NNC(=O)CC2C)cc1[N+](=O)[O-] (centres unmarked) | enzyme activity, inhibitor | 10 µM | remaining activity | 95% |
| CSc1nc(C)c(-c2ccnc(Nc3ccc(N4CCOCC4)cc3)c2)[nH]1 | enzyme activity, inhibitor | 10 µM | inhibition | 2.1% |
| Cc1ccc(Nc2nccc(N(C)c3ccc4c(C)n(C)nc4c3)n2)cc1S(N)(=O)=O | enzyme activity, inhibitor | 10 µM | inhibition | 93% |
| CN1CC(Oc2cnc(C#N)cc2-c2ccn3nc(NC(=O)C4CC4)cc3c2)C1 | enzyme activity, inhibitor | 1 µM | inhibition | 0% |
| CCCOc1ccc([C@H]2[C@H](C(=O)O)[C@@H](c3ccc4c(c3)OCO4)CN2CC(=O)Nc2c(CC)cccc2CC)cc1 | cell-free assay, competition with immobilised ligand | 1 µM | remaining binding | 74% |
| COc1cccc2c(NCc3ccccc3)nc(-n3c(N)nc4ccccc43)nc12 | target engagement in cells, inhibitor, chemoproteomics | 20 mM | inhibition | -6.8% |
| C[C@@H](c1cccc(C#N)c1)n1cc(Cl)cc(C(N)=O)c1=N | cell-free assay, competition with immobilised ligand | 1 µM | remaining binding | 84% |
| CNC(=O)c1cc(Oc2ccc(NC(=O)Nc3ccc(Cl)c(C(F)(F)F)c3)cc2)ccn1 | enzyme activity, inhibitor | 0.3 µM | inhibition | 84% |
